Tests used:
Format in all cases: functional
DU-145 = assay: Antiproliferative activity against human DU145 cells assessed as reduction in cell growth incubated for 96 hrs by propidium iodide based 2D monolayer assay; details: DU-145, 96 h
Outline: (§1)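 After 24 h recovery, compound in medium or medium alone (control wells) was added at 10 half-log concentrations from 0.0032 to 100 µM, in triplicate, with at most 0.3% DMSO. After 96 h, wells were PBS-washed, stained with 7 µg/ml PI and 0.1% Triton X-100, and fluorescence read at 530/620 nm. IC50 came from a 4-parameter fit, geometric mean.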

CWR22R = assay: Antiproliferative activity against human 22Rv1 cells assessed as reduction in cell growth incubated for 96 hrs by propidium iodide based 2D monolayer assay; details: 22Rv1, 96 h; outline: as §1
LNCaP = assay: Antiproliferative activity against human LNCAP cells assessed as reduction in cell growth incubated for 96 hrs by propidium iodide based 2D monolayer assay; outline: as §1
VCaP = assay: Antiproliferative activity against human VCaP cells assessed as reduction in cell growth incubated for 96 hrs by propidium iodide based 2D monolayer assay
Outline: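 VCaP cells in RPMI 1640 with 10% FCS at 37 °C, 5% CO2, seeded 4,000–20,000 cells/well and left 24 h before dosing. Compounds from DMSO stocks were diluted in half-log steps in medium, 10 concentrations 0.0032–100 μM, triplicate wells, max 0.3% DMSO. After 96 h, cells were washed, stained with 7 μg/ml propidium iodide plus 0.1% Triton X-100 for 1–2 h at room temperature, and fluorescence read at ex 530/em 620 nm.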

SMILES: CC(O)(CS(=O)(=O)c1ccc(F)cc1)C(=O)Nc1cccc(S(F)(F)(F)(F)F)c1 (racemic)
- IC50 (DU-145): 48.8 µM
- IC50 (CWR22R): 38.9 µM
- IC50 (LNCaP): 32.6 µM
- IC50 (VCaP): 37.9 µM

SMILES: CC(O)(COc1cccc(C(F)(F)C(F)(F)F)c1)C(=O)Nc1cc(C(F)(F)F)cc(C(F)(F)F)c1 (racemic)
- IC50 (DU-145): 8.5 µM
- IC50 (CWR22R): 4.1 µM
- IC50 (LNCaP): 4.4 µM
- IC50 (VCaP): 9.5 µM

SMILES: CC(O)(CS(=O)(=O)c1ccccc1OC(F)(F)F)C(=O)Nc1ccc(S(F)(F)(F)(F)F)cc1 (racemic)
- IC50 (DU-145): 19.5 µM
- IC50 (CWR22R): 16 µM
- IC50 (LNCaP): 12.7 µM
- IC50 (VCaP): 19.9 µM

SMILES: CC(O)(COc1cccc(C(F)(F)C(F)(F)F)c1)C(=O)Nc1ccc(C(F)(F)F)cc1 (racemic)
- IC50 (DU-145): 7.6 µM
- IC50 (CWR22R): 3.6 µM
- IC50 (LNCaP): 3.9 µM
- IC50 (VCaP): 8.1 µM

SMILES: CC(O)(CS(=O)(=O)c1ccc(OC(F)(F)F)cc1)C(=O)Nc1cccc(S(F)(F)(F)(F)F)c1 (racemic)
- IC50 (DU-145): 35.6 µM
- IC50 (CWR22R): 31.2 µM
- IC50 (LNCaP): 10.7 µM
- IC50 (VCaP): 15.1 µM

SMILES: CC(O)(CS(=O)(=O)c1cccc(C(F)(F)F)c1)C(=O)Nc1cccc(S(F)(F)(F)(F)F)c1 (racemic)
- IC50 (DU-145): 37.3 µM
- IC50 (CWR22R): 24.6 µM
- IC50 (LNCaP): 21.8 µM
- IC50 (VCaP): 35.5 µM

SMILES: CC(O)(CS(=O)(=O)c1ccc(S(F)(F)(F)(F)F)cc1)C(=O)Nc1cccc(S(F)(F)(F)(F)F)c1 (racemic)
- IC50 (DU-145): 17.4 µM
- IC50 (CWR22R): 12.3 µM
- IC50 (LNCaP): 11.7 µM
- IC50 (VCaP): 17.2 µM

SMILES: CC(O)(CS(=O)(=O)c1cc(C(F)(F)F)cc(C(F)(F)F)c1)C(=O)Nc1cccc(S(F)(F)(F)(F)F)c1 (racemic)
- IC50 (DU-145): 13.7 µM
- IC50 (CWR22R): 9.3 µM
- IC50 (LNCaP): 9.7 µM
- IC50 (VCaP): 10.4 µM

SMILES: CC(O)(CS(=O)(=O)c1ccccc1C(F)(F)F)C(=O)Nc1cccc(S(F)(F)(F)(F)F)c1 (racemic)
- IC50 (DU-145): 27.3 µM
- IC50 (CWR22R): 27.7 µM
- IC50 (LNCaP): 24.9 µM
- IC50 (VCaP): 40.8 µM
